Screening results (PubChem)
LEDGF integ inh: blocks HIV-1 LEDGF/p75-dependent DNA integration. hit rate 0.64% among 370,000. TR-FRET IN-LEDGF/p75 DNA integration, Eu/Cy5. AID 743269. inhibition, % at 3.7 µM;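 active = inhibition above the screen-wide mean plus 3 SD, cut at about 13% in these data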;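 also: signal is the Cy5 over europium emission ratio at 671 and 618 nm; 0% = plate median of compound wells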
ASAP1 GAP inh: inhibitors of human ASAP1 ArfGAP activity. Q9ULH1. ASAP1-stimulated ARF1 GTP hydrolysis, GDP FP detection. inhibition, % at 16.5 µM. hit rate 0.19% among 360,000. AID 624377; in the data active = inhibition above about 25%;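 also: 0% = vehicle with enzyme and substrate and 100% = no enzyme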
ARFGAP1 inhibitor: inhibitors of rat ARFGAP1; Q62848; AID 651572; inhibition, % at 16.5 µM; Arfgap1-stimulated ARF1 GTP hydrolysis, GDP FP detection; hit rate 0.26% among 360,000;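 active = inhibition above a per-plate limit, mean inhibition of low control wells plus 3 SD, cut at about 25% in these data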;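 also: 0% = DMSO wells with enzyme and 100% = wells lacking Arfgap1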
Target sequence (Q62848 1-136 limits assumed): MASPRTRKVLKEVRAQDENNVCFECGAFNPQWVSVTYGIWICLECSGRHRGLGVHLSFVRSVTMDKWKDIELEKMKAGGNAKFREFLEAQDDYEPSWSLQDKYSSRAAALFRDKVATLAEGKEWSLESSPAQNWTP
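Replicates: Single well per compound | Assay system: Truncated rat Arfgap1 GAP domain | Control set: No-Arfgap1 wells (100%) versus DMSO full-reaction wells (0%) | Times: Enzyme reaction 120 min at 25 °C after 20 min preincubation | Reagent: Human ARF1(Δ1-17)-GTP substrate | Measured by: Tracer-displacement fluorescence polarization with EDTA stop, 620/688 nm | Measure: Percent inhibition of Arfgap1-stimulated GTP hydrolysis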
TDP2 inh: TDP2 (human) inhibition, absorbance primary screen | recombinant TDP2, T5PNP hydrolysis, p-nitrophenol absorbance 415 nm | inhibition, % at 12.8 µM | hit rate 0.34% among 370,000;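 active = inhibition above the mean of all tested compounds plus 3 SD, set per campaign, cut at about 25% in these data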;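 also: 0% = DMSO with enzyme and 100% = buffer with substrate but no TDP2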
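System – recombinant human TDP2 · Amount – 120 nM TDP2 per well · Buffer or medium – Mg2+-containing Tris-HCl buffer, pH 7.5 · Reagent – T5PNP substrate, 5 mM · Dosing – 12.8 µM single point, 1% DMSO · Incubation – 2 h at 37 °C · Measured by – epi absorbance · Read-out basis – percent inhibition · Benchmarks – high control without enzyme, low control DMSO plus TDP2 · Repeats – singlicate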
UHRF1 MBD2 ctr: blocks human UHRF1 binding to methylated DNA | hit rate 0.75% among 370,000 | Q96T88 | inhibition, % at 4.4 µM | UHRF1 binding to methylated oligo, TR-FRET; in the data active = inhibition above about 21%;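 also: UHRF1 SRA domain binding a hemimethylated CpG hairpin DNA probe; 0% = median of test compound wells and 100% = reference inhibitor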
MBD2 DNA inh: inhibitors of human MBD2 binding to methylated oligonucleotide; inhibition, % at 4.4 µM; TR-FRET; hit rate 0.31% among 370,000; in the data active = inhibition above about 13%
Target sequence (Q9UBB5 whole entry, looked up): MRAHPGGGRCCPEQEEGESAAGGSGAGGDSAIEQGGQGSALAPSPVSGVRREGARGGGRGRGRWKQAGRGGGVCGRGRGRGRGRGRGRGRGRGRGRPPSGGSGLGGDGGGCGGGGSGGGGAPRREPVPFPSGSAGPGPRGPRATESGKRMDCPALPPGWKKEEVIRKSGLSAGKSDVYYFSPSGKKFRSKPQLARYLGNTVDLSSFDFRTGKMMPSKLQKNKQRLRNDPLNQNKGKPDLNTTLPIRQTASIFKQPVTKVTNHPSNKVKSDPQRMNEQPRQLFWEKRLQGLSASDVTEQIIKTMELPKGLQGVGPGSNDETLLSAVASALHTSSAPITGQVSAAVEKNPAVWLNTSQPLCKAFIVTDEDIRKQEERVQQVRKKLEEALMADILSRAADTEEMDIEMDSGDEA
UHRF1 DNA bind: inhibits human UHRF1 binding to methylated oligonucleotide, MBD2 counter-screen | hit rate 25% among 1,000 | AID 720530 | inhibition, % at 4.4 µM | shares compounds with MBD2 DNA inh | TR-FRET; in the data active = inhibition above about 21%;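 also: UHRF1 SRA domain binding a labeled hemimethylated CpG hairpin DNA; 0% = vehicle only and 100% = reference inhibitor with vehicle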
MBD2 DBD conf: MBD2-DBD methyl-DNA binding inhibition, TR-FRET confirmation | shares compounds with MBD2 DNA inh | hit rate 26% among 1,000 | AID 720531 | inhibition, % at 4.4 µM | TR-FRET MBD2-DBD binding to methylated oligonucleotide
TDP2 confirm: confirmation of human TDP2 inhibitors; hit rate 22% among 1,100; inhibition, % at 12.8 µM; shares compounds with TDP2 inh; recombinant human TDP2, absorbance read-out; in the data active = inhibition above about 25%;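 also: 0% = vehicle with enzyme and 100% = no enzyme buffer only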
IN multimer up: counter-screen for LEDGF/p75 integration inhibitors: HIV-1 integrase multimerization activators; shares compounds with LEDGF integ inh; TR-FRET HIV-1 integrase multimerization, biochemical; activation, % at 7.7 µM; hit rate 17% among 2,000; in the data active = activation above about 8.9%
TRFRET interf: counter-screen for LEDGF/p75 integration inhibitors: TR-FRET optical interference; 2,000 tested, under 10 active; TR-FRET optical interference counterscreen, HIV-1 IN multimerization; inhibition, % at 7.7 µM; shares compounds with LEDGF integ inh;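 active = inhibition above the mean over all tested compounds plus 3 SD, which no compound reached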;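 also: 0% = integrase with antibodies and DMSO and 100% = antibodies without integrase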
IN-LEDGF confirm: confirmation of HIV-1 LEDGF/p75-dependent integration inhibitors; AID 1053136; inhibition, % at 3.7 µM; shares compounds with LEDGF integ inh; TR-FRET LEDGF/p75-dependent HIV-1 integration, biochemical; hit rate 36% among 2,000
* = called active by the depositor. Sampled rows, rich in hits. Any-hit rate of the full collection: about 2%. Rule as the data show it, unless noted: active = inhibition above about 14%; inactive = the rest.

O=C1/C(=C/C=C/c2ccco2)SC(=S)N1c1ccc(O)cc1 was read as LEDGF integ inh 76*, ASAP1 GAP inh 6, ARFGAP1 inhibitor -13, TDP2 inh 26*, UHRF1 MBD2 ctr 87*, MBD2 DNA inh 41*, UHRF1 DNA bind 20, MBD2 DBD conf 6, TDP2 confirm 14, IN multimer up 19*, TRFRET interf -67 and IN-LEDGF confirm 73*.
Screening Cc1ccc(NS(=O)(=O)c2cc3c(cc2Cl)NC(=O)CO3)cc1C returned LEDGF integ inh -2, TDP2 inh -1, UHRF1 MBD2 ctr 0 and MBD2 DNA inh 0.
CCCCCCCCN1C(=O)[C@@H](CC(=O)NCC23CC4CC(CC(C4)C2)C3)C[C@@]2(C(=O)OC)C1=C[C@H](COCc1ccccc1)O[C@@H]2C was read as LEDGF integ inh -1, TDP2 inh -4, UHRF1 MBD2 ctr -2 and MBD2 DNA inh 0.
O=C(CCO)c1ccc(O)cc1 was read as LEDGF integ inh 32*, ASAP1 GAP inh -7, ARFGAP1 inhibitor -3, TDP2 inh 2, UHRF1 MBD2 ctr 28*, MBD2 DNA inh 16*, UHRF1 DNA bind 55*, MBD2 DBD conf 28*, IN multimer up 54*, TRFRET interf -273 and IN-LEDGF confirm 71*.
For Cc1ccc(OCc2nnc(SCC(=O)Nc3cccc4ccccc34)n2Cc2ccco2)cc1 the results were LEDGF integ inh 0, TDP2 inh 3, UHRF1 MBD2 ctr 0 and MBD2 DNA inh -1.
N/C(=N\C(=O)OCc1ccccc1)N(CC#CC1=CCCCC1)CC1CC1 was read as LEDGF integ inh -1, TDP2 inh -5, UHRF1 MBD2 ctr -2 and MBD2 DNA inh 1.
COc1ccccc1NC(=S)N1CCC(c2nc3cc(C)c(C)cc3[nH]2)CC1 was read as LEDGF integ inh -6, ASAP1 GAP inh -2, ARFGAP1 inhibitor 4, TDP2 inh -10, UHRF1 MBD2 ctr 4 and MBD2 DNA inh 4.
O=C(O)c1ccccc1-c1ccc(C=c2sc3nc4cc(Br)cnc4n3c2=O)o1 was read as LEDGF integ inh 29*, ASAP1 GAP inh -4, ARFGAP1 inhibitor -14, TDP2 inh -11, UHRF1 MBD2 ctr 95*, MBD2 DNA inh 55*, UHRF1 DNA bind 72*, MBD2 DBD conf 63*, IN multimer up -3, TRFRET interf 13 and IN-LEDGF confirm 17*.
Screening Cc1ccc(CNC(=O)OC2CC3CC2[C@H]2CCCCN2C3=O)cc1 (some centres undefined) returned LEDGF integ inh -2, ASAP1 GAP inh -3, ARFGAP1 inhibitor -5, TDP2 inh 8, UHRF1 MBD2 ctr 4 and MBD2 DNA inh 1.
For CC(C)n1nnnc1C1(C)Cn2nccc2C(=O)N1Cc1cccc(C(F)(F)F)c1 (centres undefined) the results were LEDGF integ inh -1, TDP2 inh -2, UHRF1 MBD2 ctr -2 and MBD2 DNA inh 0.
`Cc1nnc(NC(=O)CSc2ncnc3c2cnn3-c2ccccc2C)s1` gave LEDGF integ inh -3, ASAP1 GAP inh -4, ARFGAP1 inhibitor 12, TDP2 inh 1, UHRF1 MBD2 ctr 2 and MBD2 DNA inh 4.
For Cc1[nH]n(-c2ccccc2)c(=O)c1C(c1cccc([N+](=O)[O-])c1O)c1c(C)[nH]n(-c2ccccc2)c1=O the results were LEDGF integ inh 26*, ASAP1 GAP inh -9, ARFGAP1 inhibitor -4, TDP2 inh 84*, UHRF1 MBD2 ctr 24*, MBD2 DNA inh 21*, UHRF1 DNA bind 4, MBD2 DBD conf 0, TDP2 confirm 3, IN multimer up 8, TRFRET interf -41 and IN-LEDGF confirm 1.
For O=C(NN1C(=O)/C(=C/C=C/c2ccco2)SC1=S)c1ccncc1 the results were LEDGF integ inh 83*, ASAP1 GAP inh -4, ARFGAP1 inhibitor -22, TDP2 inh 19, UHRF1 MBD2 ctr 97*, MBD2 DNA inh 74*, UHRF1 DNA bind 90*, MBD2 DBD conf 63*, IN multimer up 47*, TRFRET interf -165 and IN-LEDGF confirm 83*.
COc1ccccc1/C=C1/C(=O)N(c2ccccc2)N=C1C was read as LEDGF integ inh 52*, ASAP1 GAP inh -6, ARFGAP1 inhibitor 0, TDP2 inh 80*, UHRF1 MBD2 ctr 16, MBD2 DNA inh 18*, UHRF1 DNA bind 6, MBD2 DBD conf -1, TDP2 confirm 14, IN multimer up 2, TRFRET interf -10 and IN-LEDGF confirm 5.
`O=S(=O)(Nc1cccc2ccccc12)c1cccs1` gave LEDGF integ inh 1, ASAP1 GAP inh -3, ARFGAP1 inhibitor 4, TDP2 inh -3, UHRF1 MBD2 ctr 14 and MBD2 DNA inh 0.
For C=CC(=O)N1C/C(=C/c2ccc(F)cc2)C(=O)/C(=C\c2ccc(F)cc2)C1 the results were LEDGF integ inh 14*, ASAP1 GAP inh 5, ARFGAP1 inhibitor 7, TDP2 inh -14, UHRF1 MBD2 ctr 40*, MBD2 DNA inh 15*, UHRF1 DNA bind 25*, MBD2 DBD conf 15*, IN multimer up 11*, TRFRET interf -54 and IN-LEDGF confirm 18*.
For O=S(=O)(c1cc(O)ccc1O)c1cccc2c(S(=O)(=O)c3cc(O)ccc3O)cccc12 the results were LEDGF integ inh 16*, ASAP1 GAP inh 22, ARFGAP1 inhibitor 25*, TDP2 inh 3, UHRF1 MBD2 ctr 33*, MBD2 DNA inh 20*, UHRF1 DNA bind 37*, MBD2 DBD conf 17*, IN multimer up 22*, TRFRET interf -109 and IN-LEDGF confirm 41*.
